Test [1] is filed under the species Mustela putorius furo. Description: 20% increase in contractile force (CF) of ferret papillary muscle. It is filed as functional, Muscle tissue. The gist of the method: (§1)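 Isolated ferret papillary muscle in vitro. Value is the drug concentration (μM) giving a 20% rise in contractile force, the mean of at least two determinations, with ranges within ±10%. NR means that level was not reached at 100 μM. Responses were also tested with 1 μM propranolol and, for some compounds, 10 μM cimetidine.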

Test [2] can be described thus: Inhibition of crude canine cardiac c-AMP phosphodiesterase. Further details: species or system Canis lupus familiaris. The gist of the method:
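Crude cAMP phosphodiesterase came from canine cardiac tissue homogenates. IC50 (μM) is the mean of at least three determinations, with ranges within ±10%. Where 50% inhibition was not reached at 100 μM, the percent inhibition at 100 μM drug was recorded instead.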

Test [3] is filed under the species Mustela putorius furo. Description: Increase in contractile force (CF) of ferret papillary muscle; NR = not reached at 100 uM. In kind it is functional. The note with it: Muscle tissue. An outline of the steps: as §1
Test [4] concerns cAMP phosphodiesterase (Canis familiaris). The experiment in a line: Inhibition of crude canine cardiac c-AMP phosphodiesterase at 100 uM. The note with it: Canis lupus familiaris.

Structures are written as SMILES.

What is called IC50 is the concentration needed to halve the response being measured. For orientation: inhibition means the percentage by which the read-out fell short of the control. A higher inhibition goes with strong suppression.

`Cc1nc(O)c(C#N)c(NCCc2c[nH]cn2)n1` gave a C20 in the test listed under Mustela putorius furo [1] of 0.2 µM. This compound also had a half-maximal inhibitory concentration (IC50) in test [2] of 4 µM.

Regarding `CCc1[nH]c(O)nc1C(=O)OC`, in the test listed under Mustela putorius furo [3], the C20 entry is listed as “Not reached”. For the same compound, the inhibition in test [4] was determined as 10%. `CCc1[nH]c(O)nc1C(=O)c1ccccc1` yielded a C20 in the test filed under Mustela putorius furo [1] of 2 µM. Besides, inhibition in test [2] was half-maximal at 54 µM (IC50).

Consider `CCc1[nH]c(O)nc1C(=O)c1ccc(-n2ccnc2C)cc1`, for which the C20 in the test listed under Mustela putorius furo [1] stood at 0.7 µM. Compound `CC(=O)c1ccc(-n2ccnc2C)cc1` registered a C20 in the test filed under Mustela putorius furo [1] of 25 µM. In test [4], this compound displayed an inhibition of 15%. Take `CCc1[nH]c(O)nc1C(=O)NCCCn1ccnc1`: in the test filed under Mustela putorius furo [3], the C20 entry is given as “Not reached”. The inhibition in test [4] amounted to 5%.

Regarding `Cc1nc(=O)c(C#N)c(NCc2cccnc2)[nH]1` [PELRINONE], the C20 in the test listed under Mustela putorius furo [1] came out at 0.2 µM. In addition, the IC50 in test [2] amounted to 4 µM. Take `CCc1[nH]c(O)nc1C(=O)NCCc1c[nH]cn1`: the C20 in the test listed under Mustela putorius furo [1] came out at 10 µM. In test [4], this compound returned an inhibition of 25%. `O=C1CCc2cc(-n3ccnc3)ccc2N1` displayed a C20 in the test filed under Mustela putorius furo [1] of 1.6 µM. The same compound came in with an IC50 in test [2] of 71 µM. In the test filed under Mustela putorius furo [1], `CCc1[nH]c(O)nc1C(=O)c1ccc(-n2ccnc2)cc1` came in with a C20 of 0.05 µM. In test [2], the IC50 worked out at 2 µM.

On to `COc1ccc(C(=O)N2CCN(c3ccc4c(c3)CCC(=O)N4)CC2)cc1OC` [VESNARINONE], for which the C20 in the test filed under Mustela putorius furo [1] came to 2.3 µM. The midpoint of inhibition in test [2], the IC50, lay at 32 µM.

The values are drawn from ChEMBL document CHEMBL1124478, “Cardiotonic agents. 5. Fragments from the heterocycle-phenyl-imidazole pharmacophore” (J Med Chem, 1989).
